ChEMBL document CHEMBL1153964, “Tricyclic HIV integrase inhibitors V. SAR studies on the benzyl moiety” (Bioorg Med Chem Lett, 2009)

What was measured:
[1] = Inhibition of HIV integrase strand transfer activity; set-up: species or system Human immunodeficiency virus
Procedure, shortened: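 Strand transfer was run with biotinylated donor DNA bound to streptavidin-coated plates and DIG-tagged target DNA. Values are means of at least two experiments.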

[2] = system: Human immunodeficiency virus 1; test: Antiviral activity against HIV1 3B infected in human MT2 cells after 5 days by chemiluminescence in presence of fetal bovine serum; assay type: functional, organism-based; conditions: Human immunodeficiency virus 1, 3B, MT2, 120 h
Procedure, shortened: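 HIV-1 IIIB infected MT-2 cells at m.o.i. 0.01 for 3 h, then ~1.5 × 10⁴ cells per well were added to 9 fivefold serial drug dilutions in triplicate in medium with 10% FBS. Plates ran 5 days at 37 °C. CellTiter-Glo was added with 10 min room-temperature lysis, and chemiluminescence was read. Values are means of at least two experiments.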

[3] = system: Human immunodeficiency virus 1; test: Antiviral activity against HIV1 3B infected in human MT2 cells after 5 days by chemiluminescence in presence of human serum albumin; assay type: functional, organism-based; conditions: Human immunodeficiency virus 1, 3B, MT2, 120 h
Procedure, shortened: (§1)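 Same MT-2/HIV-1 IIIB 5-day CellTiter-Glo chemiluminescence assay in 10% FBS, with physiological HSA (35 mg/ml) and α1-AGP (1.5 mg/ml) added. Shift fold is EC50 with these serum proteins divided by EC50 in 10% FBS alone.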

[4] = system: Human immunodeficiency virus 1; test: Ratio of EC50 for HIV1 3B in presence of human serum proteins to EC50 for HIV1 3B in presence of fetal bovine serum; assay type: functional; procedure, shortened: as §1
[5] = Oral bioavailability in rat; assay type: ADME, organism-based; conditions: in vivo
Procedure, shortened: (§2)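 Rats and dogs received compound as free parent in solution (EtOH, PG, PEG400 and citric acid), at pH 3.3 for iv and pH 2.2 for oral dosing. Half-life and total body clearance come from the iv groups. Oral F (%) is from po versus iv AUC. Values are means of three animals per study.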

[6] = Half life in iv dosed rat; assay type: ADME, organism-based; conditions: in vivo; procedure, shortened: as §2
[7] = Clearance in iv dosed rat; assay type: ADME, organism-based; conditions: in vivo; procedure, shortened: as §2
[8] = Oral bioavailability in dog; assay type: ADME, organism-based, Canis lupus familiaris; conditions: in vivo; procedure, shortened: as §2
[9] = Half life in iv dosed dog; assay type: ADME, organism-based, Canis lupus familiaris; conditions: in vivo; procedure, shortened: as §2
[10] = Clearance in iv dosed dog; assay type: ADME, organism-based, Canis lupus familiaris; conditions: in vivo; procedure, shortened: as §2

Row | Structure (SMILES) | IC50 [1] [nM] | EC50 [2] [nM] | EC50 [3] [nM] | bioavailability [5] [%] | half-life [6] [h] | clearance [7] [mL/min/kg] | bioavailability [8] [%] | half-life [9] [h] | clearance [10] [mL/min/kg] | Ratio EC50 [4]
1 | CN(c1c2c(c(O)c3ncccc13)C(=O)N(Cc1ccc(F)c(Cl)c1F)C2)S(C)(=O)=O | 135 | 5 | 18 | – | – | – | – | – | – | 3.6
2 | Cc1nnc(C(=O)NC(C)(C)c2nc(C(=O)NCc3ccc(F)cc3)c(O)c(=O)n2C)o1 [RALTEGRAVIR] | 40 | 4 | 20 | – | – | – | – | – | – | –
3 | CN(c1c2c(c(O)c3ncccc13)C(=O)N(Cc1cccc(Cl)c1F)C2)S(C)(=O)=O | 61 | 6 | 18 | – | – | – | – | – | – | 3
4 | CNC(=O)c1cc(F)ccc1CN1Cc2c(c(O)c3ncccc3c2N(C)S(C)(=O)=O)C1=O | 74 | 32 | 90 | – | – | – | – | – | – | 2.8
5 | CN(c1c2c(c(O)c3ncccc13)C(=O)N(Cc1ccccc1)C2)S(C)(=O)=O | 120 | 35 | – | – | – | – | – | – | – | –

Now from value to compound, other results behind:

Row | IC50 [1] [nM] | EC50 [2] [nM] | EC50 [3] [nM] | bioavailability [5] [%] | half-life [6] [h] | clearance [7] [mL/min/kg] | bioavailability [8] [%] | half-life [9] [h] | clearance [10] [mL/min/kg] | Structure (SMILES) | Ratio EC50 [4]
6 | 28 | 1.7 | 11.4 | 15 | 1.1 | 4.67 | 45 | 7 | 6.67 | CN(c1c2c(c(O)c3ncccc13)C(=O)N(Cc1ccc(F)cc1)C2)S(C)(=O)=O | 6.7
7 | 39 | 6 | 17 | 9 | 1.38 | 4.83 | 79 | 16 | 0.333 | CN(c1c2c(c(O)c3ncccc13)C(=O)N(Cc1cc(Cl)c(F)cc1F)C2)S(C)(=O)=O | 2.8
8 | 5 | 52 | – | – | – | – | – | – | – | CC(=O)Nc1cc(F)ccc1CN1Cc2c(c(O)c3ncccc3c2N(C)S(C)(=O)=O)C1=O | –
9 | 52 | 3.5 | 12 | 7 | 1.36 | 3.83 | 41 | 7.13 | 2.5 | CN(c1c2c(c(O)c3ncccc13)C(=O)N(Cc1ccc(F)c(Cl)c1)C2)S(C)(=O)=O | 3.4
